Test results from ChEMBL document CHEMBL1125826, “Synthesis and biological activity of 5-amino- and 5-hydroxyquinolones, and the overwhelming influence of the remote N1-substituent in determining the structure-activity relationship” (1991).
In brackets after ≈: the same amount, converted by molar mass.

Key:
Assay type in all cases: functional
[1] = tested on: Bacteria; test: Antibacterial activity was determined against gram negative organism, Providencia rettgeri. M1771; details: Bacteria; read-out: MIC
Procedure, shortened: (§1)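 MIC (µg/mL) by standard microtitration against a panel of 10 Gram-positive and Gram-negative organisms; values averaged from multiple experiments.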

[2] = tested on: Pseudomonas aeruginosa; test: Antibacterial activity was determined against gram negative organism, Pseudomonas aeruginosa UI-18; details: Pseudomonas aeruginosa; read-out: MIC; procedure, shortened: as §1
[3] = tested on: Streptococcus pneumoniae; test: (§2) Antibacterial activity was determined against gram positive organism, Streptococcus pneumoniae SV-1; details: Streptococcus pneumoniae; read-out: MIC; procedure, shortened: as §1
[4] = tested on: Staphylococcus aureus; test: (§3) Antibacterial activity was determined against gram positive organism, Staphylococcus aureus H228; details: Staphylococcus aureus; read-out: MIC; procedure, shortened: as §1
[5] = tested on: Klebsiella pneumoniae; test: Antibacterial activity was determined against gram negative organism, Klebsiella pneumoniae MGH-2; details: Klebsiella pneumoniae; read-out: MIC; procedure, shortened: as §1
[6] = tested on: Enterococcus faecalis; test: Antibacterial activity was determined against gram positive organism, Streptococcus faecalis MGH-2; details: Enterococcus faecalis; read-out: MIC; procedure, shortened: as §1
[7] = tested on: Streptococcus pyogenes; test: Antibacterial activity was determined against gram positive organism, Streptococcus pyogenes C203; details: Streptococcus pyogenes; read-out: MIC; procedure, shortened: as §1
[8] = (§4) MIC ratio measured as the mean MICs of gram-negative bacteria
Procedure, shortened: (§5)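 Geometric mean of the microtitration MICs (µg/mL) over the Gram-negative organisms, and separately over the Gram-positive organisms, of the 10-strain panel; individual MICs averaged from multiple experiments.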

[9] = tested on: Streptococcus pyogenes; test: The in vivo potency was determined in female charles river CD-1 mice infected with Streptococcus pyogenes after sc administration; details: Streptococcus pyogenes, sc; read-out: PD50
Procedure, shortened: (§6)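 Acute lethal systemic infection in female CD-1 mice, 16 mice per route; single subcutaneous dose given at the time of challenge; median protective dose (PD50, mg/kg) determined.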

[10] = tested on: Enterobacter cloacae; test: Antibacterial activity was determined against gram negative organism, Enterobacter cloacae MA2646; details: Enterobacter cloacae; read-out: MIC
[11] = (§7) MIC ratio measured as the mean MICs of gram-positive bacteria; procedure, shortened: as §5
[12] = tested on: Streptococcus pyogenes; test: The in vivo potency was determined in female charles river CD-1 mice infected with Streptococcus pyogenes after peroral administration; details: Streptococcus pyogenes, po; read-out: PD50
Procedure, shortened: (§8)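 Acute lethal systemic infection in female CD-1 mice, 16 mice per route; single dose given orally by gavage at the time of challenge; median protective dose (PD50, mg/kg) determined.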

[13] = tested on: Escherichia coli; test: The in vivo potency was determined in female charles river CD-1 mice infected with Escherichia coli after peroral administration; details: Escherichia coli, po; read-out: PD50; procedure, shortened: as §8
[14] = tested on: Escherichia coli; test: The in vivo potency was determined in female charles river CD-1 mice infected with Escherichia coli after sc administration; details: Escherichia coli, sc; read-out: PD50; procedure, shortened: as §6
[15] = tested on: Escherichia coli; test: Antibacterial activity was determined against gram negative organism, Escherichia coli vogel; details: Escherichia coli; read-out: MIC; procedure, shortened: as §1
[16] = tested on: Staphylococcus aureus; test: (§9) Antibacterial activity was determined against gram positive organism, Staphylococcus aureus UC76; procedure, shortened: as §1
[17] = tested on: Staphylococcus aureus; test: as §3
Procedure, shortened: (§10)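 Broth microtitration MIC against a panel of 10 Gram-positive and Gram-negative organisms; MIC in µg/mL, averaged over multiple experiments.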

[18] = tested on: Staphylococcus aureus; test: as §9; procedure, shortened: as §10; remark: listed apart in the source
[19] = tested on: Streptococcus pneumoniae; test: as §2; procedure, shortened: as §10
[20] = tested on: Streptococcus pneumoniae; test: The in vivo potency was determined in female charles river CD-1 mice infected with Streptococcus pneumoniae after peroral administration; details: Streptococcus pneumoniae, po; read-out: PD50; procedure, shortened: as §8
[21] = tested on: Bacteria; test: MIC ratio measured as the mean MICs of gram-negative; procedure, shortened: as §5
[22] = tested on: Streptococcus pneumoniae; test: The in vivo potency was determined in female charles river CD-1 mice infected with Streptococcus pneumoniae after sc administration; details: Streptococcus pneumoniae, sc; read-out: PD50; procedure, shortened: as §6
[23] = tested on: Bacteria; test: MIC ratio measured as the mean MICs of gram-positive values; procedure, shortened: as §5
[24] = target: T1, DNA gyrase (Escherichia coli) (UniProt P0AES6+P0AES4); test: Minimum inhibitory concentration against Escherichia coli DNA-gyrase in supercoiling assay
[25] = tested on: Bacteria; test: as §4; procedure, shortened: as §5
[26] = tested on: Bacteria; test: as §7; procedure, shortened: as §5
[27] = target: T1, DNA gyrase (Escherichia coli); test: Minimum inhibitory concentration against Escherichia coli DNA-gyrase supercoiling assay
[28] = Staphylococcus aureus, read-out: MIC

CC1CN(c2c(F)c(N)c3c(=O)c(C(=O)O)cn(C4CC4)c3c2Cl)CC(C)N1 (configuration not stated)
MIC [1]: 0.4 µg/mL (≈ 0.978 µM) | MIC [2]: 1.6 µg/mL (≈ 3.91 µM) | MIC [3]: 0.1 µg/mL (≈ 0.245 µM) | MIC [4]: 0.1 µg/mL (≈ 0.245 µM) | MIC [5]: 0.2 µg/mL (≈ 0.489 µM) | MIC [6]: 0.4 µg/mL (≈ 0.978 µM) | MIC [7]: 0.2 µg/mL (≈ 0.489 µM) | Ratio [8]: 0.23 | ED50 [9]: 8 mg/kg | MIC [10]: 0.1 µg/mL (≈ 0.245 µM) | Ratio [11]: 0.11 | ED50 [12]: 10 mg/kg | ED50 [13]: 2 mg/kg | ED50 [14]: 1 mg/kg | MIC [15]: 0.05 µg/mL (≈ 0.122 µM) | MIC [16, 28]: 0.025 µg/mL (≈ 0.0611 µM)

CCn1cc(C(=O)O)c(=O)c2cc(F)c(N3CCNCC3)cc21 [NORFLOXACIN]
MIC [1]: 0.025 µg/mL (≈ 0.0783 µM) | MIC [2]: 0.2 µg/mL (≈ 0.626 µM) | MIC [17]: 0.8 µg/mL (≈ 2.51 µM) | MIC [5]: 0.05 µg/mL (≈ 0.157 µM) | MIC [6]: 1.6 µg/mL (≈ 5.01 µM) | MIC [18]: 0.05 µg/mL (≈ 0.157 µM) | MIC [7]: 0.8 µg/mL (≈ 2.51 µM) | Ratio [8]: 0.057 | MIC [19]: 1.6 µg/mL (≈ 5.01 µM) | MIC [10]: 0.1 µg/mL (≈ 0.313 µM) | Ratio [11]: 0.61 | MIC [15]: 0.025 µg/mL (≈ 0.0783 µM)

NC1CCN(c2c(F)c(O)c3c(=O)c(C(=O)O)cn(C4CC4)c3c2F)C1 (configuration not stated)
MIC [1]: 0.05 µg/mL (≈ 0.137 µM) | MIC [2]: 0.2 µg/mL (≈ 0.547 µM) | MIC [3]: 0.05 µg/mL (≈ 0.137 µM) | MIC [4]: 0.1 µg/mL (≈ 0.274 µM) | MIC [5]: 0.025 µg/mL (≈ 0.0684 µM) | MIC [6]: 0.1 µg/mL (≈ 0.274 µM) | MIC [7]: 0.05 µg/mL (≈ 0.137 µM) | ED50 [20]: 107 mg/kg | Ratio [21]: 0.034 | ED50 [9]: 11 mg/kg | ED50 [22]: 18 mg/kg | MIC [10]: 0.013 µg/mL (≈ 0.0356 µM) | ED50 [12]: 90 mg/kg | ED50 [13]: 2 mg/kg | ED50 [14]: 0.5 mg/kg | MIC [15]: 0.013 µg/mL (≈ 0.0356 µM) | MIC [16, 28]: 0.025 µg/mL (≈ 0.0684 µM) | Ratio [23]: 0.057 | MIC [24]: 0.5 µg/mL (≈ 1.37 µM)

NC1CCN(c2c(F)cc3c(=O)c(C(=O)O)cn(C4CC4)c3c2F)C1 (configuration not stated)
MIC [1]: 0.05 µg/mL (≈ 0.143 µM) | MIC [2]: 0.1 µg/mL (≈ 0.286 µM) | MIC [3]: 0.05 µg/mL (≈ 0.143 µM) | MIC [4]: 0.05 µg/mL (≈ 0.143 µM) | MIC [5]: 0.025 µg/mL (≈ 0.0716 µM) | MIC [6]: 0.1 µg/mL (≈ 0.286 µM) | MIC [7]: 0.05 µg/mL (≈ 0.143 µM) | ED50 [20]: 8 mg/kg | Geometric mean MIC over Gram-negative bacteria (µg/mL) [25]: 0.029 | ED50 [9]: 6 mg/kg | ED50 [22]: 2 mg/kg | MIC [10]: 0.013 µg/mL (≈ 0.0372 µM) | ED50 [12]: 15 mg/kg | ED50 [13]: 0.9 mg/kg | Geometric mean MIC over Gram-positive bacteria (µg/mL) [26]: 0.044 | ED50 [14]: 0.2 mg/kg | MIC [15]: 0.013 µg/mL (≈ 0.0372 µM) | MIC [16, 28]: 0.013 µg/mL (≈ 0.0372 µM) | MIC [24]: 0.1 µg/mL (≈ 0.286 µM)

CCNCC1CCN(c2c(F)cc3c(=O)c(C(=O)O)cn(C4CC4)c3c2F)C1 (configuration not stated) [PD-117558]
MIC [1]: 0.2 µg/mL (≈ 0.511 µM) | MIC [2]: 0.4 µg/mL (≈ 1.02 µM) | MIC [3]: 0.025 µg/mL (≈ 0.0639 µM) | MIC [4]: 0.05 µg/mL (≈ 0.128 µM) | MIC [5]: 0.1 µg/mL (≈ 0.255 µM) | MIC [6]: 0.025 µg/mL (≈ 0.0639 µM) | MIC [7]: 0.025 µg/mL (≈ 0.0639 µM) | ED50 [20]: 2 mg/kg | Geometric mean MIC over Gram-negative bacteria (µg/mL) [25]: 0.13 | ED50 [9]: 2 mg/kg | ED50 [22]: 0.5 mg/kg | MIC [10]: 0.1 µg/mL (≈ 0.255 µM) | ED50 [12]: 5 mg/kg | ED50 [13]: 4 mg/kg | Geometric mean MIC over Gram-positive bacteria (µg/mL) [26]: 0.025 | ED50 [14]: 1 mg/kg | MIC [15]: 0.05 µg/mL (≈ 0.128 µM) | MIC [16, 28]: 0.013 µg/mL (≈ 0.0332 µM) | MIC [24]: 0.25 µg/mL (≈ 0.639 µM)

CC1CN(c2cc3c(c(N)c2F)c(=O)c(C(=O)O)cn3-c2ccc(F)cc2F)CCN1 (configuration not stated)
MIC [1]: 0.4 µg/mL (≈ 0.925 µM) | MIC [27]: 2.5 µg/mL (≈ 5.78 µM) | MIC [2]: 1.6 µg/mL (≈ 3.7 µM) | MIC [17]: 0.2 µg/mL (≈ 0.463 µM) | MIC [5]: 0.2 µg/mL (≈ 0.463 µM) | MIC [6]: 0.4 µg/mL (≈ 0.925 µM) | MIC [18]: 0.05 µg/mL (≈ 0.116 µM) | MIC [7]: 0.4 µg/mL (≈ 0.925 µM) | Ratio [8]: 0.3 | MIC [19]: 0.2 µg/mL (≈ 0.463 µM) | MIC [10]: 0.2 µg/mL (≈ 0.463 µM) | Ratio [11]: 0.2 | MIC [15]: 0.1 µg/mL (≈ 0.231 µM)

Nc1c(F)c(N2CCC(N)C2)c(Cl)c2c1c(=O)c(C(=O)O)cn2C1CC1 (configuration not stated)
MIC [1]: 0.1 µg/mL (≈ 0.263 µM) | MIC [2]: 0.8 µg/mL (≈ 2.1 µM) | MIC [3]: 0.1 µg/mL (≈ 0.263 µM) | MIC [4]: 0.1 µg/mL (≈ 0.263 µM) | MIC [5]: 0.05 µg/mL (≈ 0.131 µM) | MIC [6]: 0.1 µg/mL (≈ 0.263 µM) | MIC [7]: 0.1 µg/mL (≈ 0.263 µM) | Ratio [8]: 0.076 | MIC [10]: 0.025 µg/mL (≈ 0.0657 µM) | Ratio [11]: 0.076 | ED50 [13]: 6 mg/kg | ED50 [14]: 1 mg/kg | MIC [15]: 0.025 µg/mL (≈ 0.0657 µM) | MIC [16]: 0.025 µg/mL (≈ 0.0657 µM)
